Converted amounts (≈) assume the structure as drawn. The source made the active and inactive calls. The rule behind the calls is not given here.
Tests used:
Staphylococcus aureus [1] = test: Ratio of MIC50 for Staphylococcus aureus ATCC 29213 in absence of 50% bovine serum to MIC50 for Staphylococcus aureus ATCC29213 in presence of 50% bovine serum; assay type: functional
Summary of the method: (§1)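 S. aureus ATCC 29213 overnight culture (37 °C) diluted 1:1000 in 50% bovine serum/broth and run by liquid microdilution. Growth was taken from OD600 change over 18 h at 37 °C to give MIC50, in triplicate against a vehicle control. The enhancement ratio is MIC50 without serum divided by MIC50 with serum.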

Staphylococcus aureus [2] = test: Antibacterial activity against Erm+ methicillin-resistant Staphylococcus aureus ATCC 33591 assessed as inhibition of bacterial growth after 18 hrs by liquid microdilution method; assay type: functional
Summary of the method: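 MRSA grown overnight at 37 °C in Nutrient broth, diluted 1:1000 in the same medium, then plated with the compounds. Growth was judged by comparing OD600 before and after 18 h at 37 °C. MIC50 was taken by liquid microdilution. Vancomycin was the positive control. Each compound was run in triplicate and standardized against an internal vehicle control.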

Escherichia coli [3] = test: Inhibition of ribosome nascent peptide exit tunnel in Escherichia coli S30 extract assessed as inhibition of prokaryotic translation in presence of amino acids incubated for 20 mins by luciferase reporter gene assay relative to azithromycin
Staphylococcus aureus [4] = test: Antibacterial activity against Staphylococcus aureus ATCC 29213 assessed as inhibition of bacterial growth after 18 hrs in presence of 50% bovine serum by liquid microdilution method; assay type: functional; conditions: ATCC 29213, 18 h; summary of the method: as §1
Staphylococcus aureus [5] = test: Antibacterial activity against Staphylococcus aureus ATCC 29213 assessed as inhibition of bacterial growth after 18 hrs by liquid microdilution method; assay type: functional; conditions: ATCC 29213, 18 h
Summary of the method: (§2)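 Liquid microdilution. Overnight 37 °C cultures, E. coli ATCC 27856 in LB and S. aureus ATCC 29213 in TSB, diluted 1:1000 in the same medium and exposed to compound. Growth was taken from OD600 before and after 18 h at 37 °C. MIC50 is the read-out. Triplicate, normalized to an internal vehicle control.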

[6] = Inhibition of ribosome nascent peptide exit tunnel in Escherichia coli S30 extract assessed as inhibition of prokaryotic translation in presence of amino acids incubated for 20 mins by luciferase reporter gene assay
Summary of the method: (§3)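 E. coli S30 cell-free extract with all amino acids, preincubated with compound for 20 min at room temperature. Luciferase control template added, translation run 60 min at 37 °C, then stopped by 5 min on ice. Luminescence was read after luciferin addition. IC50 from nonlinear fit, triplicate, normalized to vehicle control.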

Escherichia coli [7] = test: Antibacterial activity against Escherichia coli ATCC 27856 assessed as inhibition of bacterial growth after 18 hrs by liquid microdilution method; assay type: functional; summary of the method: as §2
[8] = Binding affinity to ribosome nascent peptide exit tunnel in rabbit reticulocyte extract assessed as inhibition of eukaryotic translation in presence of amino acids incubated for 20 mins by luciferase reporter gene assay; set-up: species or system Oryctolagus cuniculus
Summary of the method: as §3, with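 “Nuclease-treated rabbit reticulocyte lysate” for “E. coli S30 cell-free extract”, “90” for “60”, “30” for “37”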

Row | SMILES | Ratio (Staphylococcus aureus [1]) | MIC50 (Staphylococcus aureus [2]) | fold change (FC) (Escherichia coli [3]) | MIC50 (Staphylococcus aureus [4]) | MIC50 (Staphylococcus aureus [5]) | IC50 [6] | MIC50 (Escherichia coli [7]; ATCC 27856, 18 h) | IC50 [8] | MIC50 (Escherichia coli [7])
1 | CC[C@H]1OC(=O)[C@H](C)[C@@H](O[C@H]2C[C@@](C)(OC)[C@@H](O)[C@H](C)O2)[C@H](C)[C@@H](O[C@@H]2O[C@H](C)C[C@H](N(C)C)[C@H]2O)[C@](C)(O)C[C@@H](C)CN(CCCCc2cn(CCn3ccc4ccccc43)nn2)[C@H](C)[C@@H](O)[C@]1(C)O | 10 | inactive | 2.3 | 0.16 µg/mL | 1.56 µg/mL (≈ 1.56 µM) | 128 nM | 64 µg/mL (≈ 63.9 µM) | > 250000 nM | 
2 | CC[C@H]1OC(=O)[C@H](C)[C@@H](O[C@H]2C[C@@](C)(OC)[C@@H](O)[C@H](C)O2)[C@H](C)[C@@H](O[C@@H]2O[C@H](C)C[C@H](N(C)C)[C@H]2O)[C@](C)(O)C[C@@H](C)CN(Cc2ccc(-c3cn(CCn4ccc5cc([N+](=O)[O-])ccc54)nn3)cc2)[C@H](C)[C@@H](O)[C@]1(C)O | 4 | inactive |  | 0.39 µg/mL | 1.56 µg/mL (≈ 1.44 µM) | 442 nM | 128 µg/mL (≈ 118 µM) | > 250000 nM | 
3 | CC[C@H]1OC(=O)[C@H](C)[C@@H](O[C@H]2C[C@@](C)(OC)[C@@H](O)[C@H](C)O2)[C@H](C)[C@@H](O[C@@H]2O[C@H](C)C[C@H](N(C)C)[C@H]2O)[C@](C)(O)C[C@@H](C)CN(Cc2ccc(-c3cn(CCN4CCc5ccccc54)nn3)cc2)[C@H](C)[C@@H](O)[C@]1(C)O | 2 | inactive |  | 0.78 µg/mL | 1.56 µg/mL (≈ 1.5 µM) | 555 nM | 64 µg/mL (≈ 61.7 µM) | > 250000 nM | 
4 | CC[C@H]1OC(=O)[C@H](C)[C@@H](O[C@H]2C[C@@](C)(OC)[C@@H](O)[C@H](C)O2)[C@H](C)[C@@H](O[C@@H]2O[C@H](C)C[C@H](N(C)C)[C@H]2O)[C@](C)(O)C[C@@H](C)CN(CCCCc2cn(CCc3c[nH]c4ccc(Cl)cc34)nn2)[C@H](C)[C@@H](O)[C@]1(C)O | 5 | inactive |  | 0.16 µg/mL | 0.78 µg/mL (≈ 0.753 µM) | 880 nM | 32 µg/mL (≈ 30.9 µM) | > 250000 nM | 
5 | CC[C@H]1OC(=O)[C@H](C)[C@@H](O[C@H]2C[C@@](C)(OC)[C@@H](O)[C@H](C)O2)[C@H](C)[C@@H](O[C@@H]2O[C@H](C)C[C@H](N(C)C)[C@H]2O)[C@](C)(O)C[C@@H](C)CN(CCCCc2cn(CCc3cn(C)c4ccccc34)nn2)[C@H](C)[C@@H](O)[C@]1(C)O | 10 | inactive |  | 0.16 µg/mL | 1.56 µg/mL (≈ 1.54 µM) | 227 nM | 128 µg/mL (≈ 126 µM) | > 250000 nM | 
6 | CC[C@H]1OC(=O)[C@H](C)[C@@H](O[C@H]2C[C@@](C)(OC)[C@@H](O)[C@H](C)O2)[C@H](C)[C@@H](O[C@@H]2O[C@H](C)C[C@H](N(C)C)[C@H]2O)[C@](C)(O)C[C@@H](C)CN(Cc2ccc(-c3cn(CCc4c[nH]c5ccc(F)cc45)nn3)cc2)[C@H](C)[C@@H](O)[C@]1(C)O | 2 | inactive |  | 1.56 µg/mL | 3.13 µg/mL (≈ 2.97 µM) | 2030 nM |  | > 250000 nM | inactive
7 | CC[C@H]1OC(=O)[C@H](C)[C@@H](O[C@H]2C[C@@](C)(OC)[C@@H](O)[C@H](C)O2)[C@H](C)[C@@H](O[C@@H]2O[C@H](C)C[C@H](N(C)C)[C@H]2O)[C@](C)(O)C[C@@H](C)CN(Cc2ccc(-c3cn(CCc4c[nH]c5ccc(Cl)cc45)nn3)cc2)[C@H](C)[C@@H](O)[C@]1(C)O | 1 | inactive |  | 1.56 µg/mL | 1.56 µg/mL (≈ 1.46 µM) | 586 nM |  | > 250000 nM | inactive
